The results in this text go back to ChEMBL document CHEMBL4138261, “SAR Studies of Indole-5-propanoic Acid Derivatives To Develop Novel GPR40 Agonists” (ACS Med Chem Lett, 2017).

In data set [1] the target is Free fatty acid receptor 1 (Homo sapiens, UniProt O14842). The data set is described as follows: Agonist activity at human GPR40 expressed in CHO cells after 24 hrs by NFAT-luciferase reporter gene assay. The data set is classed as functional, cell-based. (A reporter such as luciferase makes a cellular process visible.)
The target in data set [2] is T1, Peroxisome proliferator-activated receptor gamma (Homo sapiens) (UniProt P37231).
T1 sequence (whole entry): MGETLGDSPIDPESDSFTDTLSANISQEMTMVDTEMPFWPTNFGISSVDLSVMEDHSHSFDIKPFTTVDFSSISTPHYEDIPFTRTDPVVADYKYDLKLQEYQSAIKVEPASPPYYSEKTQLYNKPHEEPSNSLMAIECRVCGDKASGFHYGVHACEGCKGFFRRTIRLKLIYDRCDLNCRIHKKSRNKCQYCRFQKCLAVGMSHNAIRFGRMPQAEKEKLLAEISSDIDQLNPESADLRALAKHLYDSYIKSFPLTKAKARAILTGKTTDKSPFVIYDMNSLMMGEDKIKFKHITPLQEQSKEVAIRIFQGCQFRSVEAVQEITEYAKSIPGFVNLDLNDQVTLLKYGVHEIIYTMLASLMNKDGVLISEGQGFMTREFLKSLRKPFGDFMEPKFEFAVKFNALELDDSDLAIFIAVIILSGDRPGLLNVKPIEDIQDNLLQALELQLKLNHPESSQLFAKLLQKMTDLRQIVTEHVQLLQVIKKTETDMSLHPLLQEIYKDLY
The data set is described as follows: Transactivation of human PPARgamma expressed in CHO cells at 10 uM after 24 hrs by luciferase reporter gene assay relative to rosiglitazone. In kind it is cell-based. In a few lines: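 Luciferase reporter transactivation assay for PPARγ; compounds tested at 10 μM; activity expressed as percent of 1 μM rosiglitazone; no activity defined as >25 μM.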

The target in data set [3] is T2, Peroxisome proliferator-activated receptor gamma (Homo sapiens, UniProt P37231).
T2 sequence (P37231 whole entry): T1 sequence (whole entry)
Kind of data set: Transactivation of human PPARgamma expressed in CHO cells after 24 hrs by luciferase reporter gene assay. The data set is classed as cell-based.

The nature of data set [4]: Intrinsic clearance in human liver microsomes at 1 uM after 30 mins in presence of NADPH by UPLC-MS analysis. In kind it is ADME, microsome. As to conditions: 0.5 h. In a few lines:
(§1)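 Liver microsomal stability; intrinsic clearance reported in μL/min/mg.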

Data set [5] can be described thus: Intrinsic clearance in CD-1 mouse liver microsomes at 1 uM after 30 mins in presence of NADPH by UPLC-MS analysis. In kind it is ADME, microsome. As to conditions: 0.5 h. The method in brief:
as §1

For data set [6], the target named is Free fatty acid receptor 1 (Mus musculus) (UniProt Q76JU9). The data set is described as follows: Agonist activity at GPR40 in mouse MIN6 cells assessed as increase in 17 mM glucose-stimulated insulin secretion at 1 and 10 uM after 2 hrs by ELISA relative to glucose. The data set is classed as functional, cell-based. The method in brief: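 GSIS in MIN6 insulinoma cells stimulated with 17 mM glucose; insulin secretion compared with 17 mM glucose alone by Student's test (*p ≤ 0.05, **p ≤ 0.025, ***p ≤ 0.01).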
(In an ELISA, binding on a coated surface is turned into a signal by an enzyme label.)

Active and inactive are the calls of the source.

Sequence of Free fatty acid receptor 1 (Mus musculus) (Q76JU9 whole entry): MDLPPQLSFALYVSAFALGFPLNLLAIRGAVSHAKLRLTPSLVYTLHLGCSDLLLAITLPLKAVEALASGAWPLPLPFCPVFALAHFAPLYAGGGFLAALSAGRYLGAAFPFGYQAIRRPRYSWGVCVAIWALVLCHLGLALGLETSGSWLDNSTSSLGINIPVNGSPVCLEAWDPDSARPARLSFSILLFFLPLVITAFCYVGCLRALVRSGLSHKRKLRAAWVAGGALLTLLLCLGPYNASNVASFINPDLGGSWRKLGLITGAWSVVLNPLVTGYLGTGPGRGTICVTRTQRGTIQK
Sequence of Free fatty acid receptor 1 (O14842 whole entry): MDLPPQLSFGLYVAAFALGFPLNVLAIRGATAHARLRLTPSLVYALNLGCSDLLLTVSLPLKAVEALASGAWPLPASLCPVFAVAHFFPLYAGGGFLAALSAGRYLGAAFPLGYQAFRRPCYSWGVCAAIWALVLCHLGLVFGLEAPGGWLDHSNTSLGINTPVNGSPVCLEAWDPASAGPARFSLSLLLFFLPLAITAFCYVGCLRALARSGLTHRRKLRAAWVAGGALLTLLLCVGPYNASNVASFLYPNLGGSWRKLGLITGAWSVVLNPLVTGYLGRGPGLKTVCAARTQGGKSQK

With `COc1ccc(-c2cc3cc(CCC(=O)O)ccc3[nH]2)cc1`, the EC50 (as a rule, the concentration needed to bring the measured effect to its halfway point) in data set [1] is more than 25000 nM. This compound also registered an Activity in data set [2] of 5%.
Compound `Cn1c(-c2ccccc2Br)cc2cc(CCC(=O)O)ccc21` showed an EC50 in data set [1] of more than 10000 nM.
As for `O=C(O)CCc1ccc2[nH]c(-c3cccc(Br)c3)cc2c1`, the EC50 is 1800 nM in data set [1] and 236000 nM in data set [3]. The compound further showed an Activity in data set [2] of 56%.
For the compound `O=C(O)CCc1ccc(NCc2cccc(Oc3ccccc3)c2)cc1` [GW9508], in data set [1], the EC50 was 50 nM.
`CCc1ccccc1-c1cc2cc(CCC(=O)O)ccc2[nH]1`: the EC50 in data set [1] was determined as 1800 nM. The Activity in data set [2] came to 7%.
`Cc1ncccc1-c1cc2cc(CCC(=O)O)ccc2[nH]1`: the EC50 is more than 25000 nM in data set [1] and 56900 nM in data set [3]. In addition, the Activity in data set [2] turned out to be 64%.
Compound `O=C(O)CCc1ccc2[nH]c(-c3ccccc3OC(F)(F)F)cc2c1` returned an EC50 in data set [1] of 1020 nM. Also, in data set [2], the Activity is 2%.
For `Cn1c(-c2cccc(Cl)c2)cc2cc(CCC(=O)O)ccc21`, the EC50 in data set [1] is more than 10000 nM.
Regarding `O=C(O)CCc1ccc2[nH]c(-c3ccccc3Br)cc2c1`, the EC50 in data set [1] came to 9.4 nM. Also, the Activity in data set [2] worked out at 4%. For the same compound, the CLH turned out to be 7.1 µL/min in data set [4] and 10.4 µL/min in data set [5]. In addition, the fold change (FC) in data set [6] stood at 1.6.
In turn, `O=C(O)CCc1ccc2[nH]c(-c3ccc(Cl)cc3)cc2c1` registered an EC50 in data set [1] of 778 nM. Further, in data set [2], the Activity came to 1%.
As for `O=C(O)CCc1ccc2[nH]c(-c3ccccc3Cl)cc2c1`, the EC50 in data set [1] was in the range of 54.6 to 58.6 nM. For the same compound, the Activity in data set [2] was 1%. Also, the CLH in data set [4] came out at 9.2 µL/min; in data set [5] it was 14.3 µL/min. Further, the fold change (FC) in data set [6] amounted to 1.4.
Turning to `O=C(O)CCc1ccc2[nH]c(-c3ccccc3C(F)(F)F)cc2c1`, the EC50 in data set [1] stood at 1310 nM. For the same compound, the Activity in data set [2] came out at 8%.
For `Cc1ccc(-c2cc3cc(CCC(=O)O)ccc3[nH]2)cc1`, in that order: more than 25000 nM and 4%.
In the case of `Cc1cc(OCCCS(C)(=O)=O)cc(C)c1-c1cccc(COc2ccc3c(c2)OC[C@H]3CC(=O)O)c1`, the fold change (FC) in data set [6] came to 1.7.
Consider `O=C(O)CCc1ccc2[nH]c(-c3cccc(Cl)c3)cc2c1`, for which the EC50 in data set [1] worked out at 37.8 nM; in data set [3] it was 2400 nM. Further, the Activity in data set [2] was 101%. Further, the CLH in data set [4] turned out to be 4.3 µL/min; in data set [5], 11.3 µL/min. The fold change (FC) in data set [6] was 1.7.
In turn, `COc1cccc(-c2cc3cc(CCC(=O)O)ccc3[nH]2)c1` displayed an EC50 in data set [1] of more than 25000 nM. For the same compound, the Activity in data set [2] came out at 5%.
Consider `O=C(O)CCc1ccc2[nH]c(-c3ccccc3)cc2c1`, for which, in data set [1], the EC50 was more than 25000 nM. The same compound showed an Activity in data set [2] of 14%. Further, in data set [6], the result was inactive.
In the case of `CC(C)c1ccccc1-c1cc2cc(CCC(=O)O)ccc2[nH]1`, the EC50 in data set [1] is more than 25000 nM. Also, in data set [2], the Activity came to 2%.
Regarding `Cc1cccc(-c2cc3cc(CCC(=O)O)ccc3[nH]2)c1`, in data set [1], the 50% effective concentration (EC50) is more than 25000 nM. Further, in data set [2], the Activity came out at 8%.
As for `Cn1c(-c2ccc(Cl)cc2)cc2cc(CCC(=O)O)ccc21`, the EC50 in data set [1] is more than 10000 nM.
Regarding `Cc1ccccc1-c1cc2cc(CCC(=O)O)ccc2[nH]1`, in data set [1], the EC50 worked out at 447 nM. Moreover, the Activity in data set [2] worked out at 4%.
`O=C(O)CCc1ccc2[nH]c(-c3ccccc3F)cc2c1` gave an EC50 in data set [1] of 1210 nM. In data set [2], the Activity is 3%.
For `COc1ccccc1-c1cc2cc(CCC(=O)O)ccc2[nH]1`, in that order: more than 25000 nM and 0%.
